According to the EternaBench riboswitch data:

System: MS2 coat protein
Experiment: apparent Kd, MS2 coat protein; higher = weaker binding; RNA-MaP array; FMN 200 µM where present
Procedure, shortened: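 Stalled E. coli RNA polymerase transcribed each design on Illumina sequencing-chip clusters. The clusters were titrated with SNAP-549-labelled MS2 coat protein, starting at 0.7 or 1.5 nM and doubling up to 3 µM, first without ligand and then with constant ligand, in 100 mM Tris-HCl pH 7.5, 80 mM KCl, 4 mM MgCl2, BSA, DTT, yeast tRNA and Tween-20. Green signal was normalised to red-channel RNA signal and to the control-cluster median Fmax. The apparent Kd is the median of filtered binding-curve fits made for each cluster.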

[1] = designed as: ON switch for flavin mononucleotide, no ligand
[2] = ligand present: flavin mononucleotide, designed as: ON switch for flavin mononucleotide
[3] = designed as: OFF switch for flavin mononucleotide, no ligand
[4] = ligand present: flavin mononucleotide, designed as: OFF switch for flavin mononucleotide

| Sequence | apparent Kd [1] [nM] | apparent Kd [2] [nM] | apparent Kd [3] [nM] | apparent Kd [4] [nM] |
| --- | --- | --- | --- | --- |
| AAGCCUAAUGAGAAGGUGUGUAUAAAUUAUAUACAAGGAUAUCGGUCAAGCAUGAAAACAUGAGGAUCACCCAUGUUAAGGCUU | 5.82 | 5.51 | – | – |
| UGUCGGAAGUAGAAGGGUAUGACAUGAGGAUCACCCAUGUGAUUUGGGUAUACAGGAUAUGCUUAUAUAUAUGAUUAAAUUAUU | – | – | 451 | 248 |
| AAGGGAUGAGCGUAGGAUAUAGGAGAAGUGACAUGAGGAUCACCCAUGUAAAAGGAGGGAUGAGACUAGAAGGACGAGGUAGGAG | 107 | 125 | – | – |
| CAGCGAUAGCUGAACAAUCUAUCACAGGAUAUUCAUAAAACAUGAGGAUCACCCAUGUGAAAUUGGGAGAAGGGUGAUAGAUUG | 10.8 | 5.04 | – | – |
| UUAAUUCAUGUAGGAUAUCCGAUGCGAAGCGUUGGAGAAGGACAUGAGGAUCACCCAUGUUCUAGCGUCUGAGUACAGAUGCAA | – | – | 26.9 | 88.5 |
| AAUUUACAGCUAGGAUAUACAUGAGGAUCACCCAUGUAAUGAUAGGAUCUUAUGAUCGUAUCAGUGUAGAAGGAGCAAAUAAGA | – | – | 9.39 | 8.81 |
| GCCAUCGCAUGAGGAUAUGCUCCCGUUUCGGGAGCAGAAGGCAUGUCACAAGACAUGAGGAUCACCCAUGUAGUUAUGAUGGCA | 221 | 8.6 | – | – |
| UGGUACAUCGGAGGAUAUCAUGUAUAGACAUGAGGAUCACCCAUGUCGUACGAGAGUACGGAGAUUGAGAAGGCCGAUGUACCU | 21 | 16.6 | – | – |
| AAGUAGGGAGGAUAUACAUAGAUACAGAUUCGUGUAGAACUACAUGAGGAUCACCCAUGUAGAAGGCCCUAAUA | – | – | 18.1 | 41.6 |
| GACUGCCGAGGAUAUACAUGAGGAUCACCCAUGUGCUUCAGCAUUUAAUAAUGCAUGGGUAGAAGGCGGUAGUC | – | – | 42.8 | 74.6 |
| ACAAAUGGAGGAUAUACAUGAGGAUCACCCAUGUUUAUCCUACAUAUGUGAUAAUCAUGUAGAAGGCCAUUUGA | – | – | 24.7 | 15.9 |
| UGAUCCGCAUCGGCGCACAAGACAUGAGGAUCACCCAUGUACAGAAGGCGAAAAGCGAAGGCGGUCGAGGAUAUGUACCUACGG | – | – | 6.92 | 15.7 |
| AGAUAGUUAUAACGCCAUCCCUACAUGAGGAUCACCCAUGUGCAGGAUAUAGGCUUGAAGCAGACCUAGAAGGGCACAGGCUGA | – | – | 8.34 | 22.2 |
| AUAUUUAAUAUAGGAUAUAGGAAGAAUGAUGAACUAGAAGGAUAACAUACAUGAGGAUCACCCAUGUCCCAUGUGAUCACCCAU | – | – | 321 | 338 |
| GCGAAGAACGAGAAGGCCACUACAUGAGGAUCACCCAUGUCGUGGAGUAUUGGAGGAUAUCGUUAGGCGUCUCAUGAGGACAUA | – | – | 5.26 | 5.69 |
| GUCCUUAGCGAGGAUAUCGGGCGGGUUUUUGUUUGAGAAGGCGUGACAUGAGGAUCACCCAUGUGGCGCGUGGG | – | – | 39.2 | 69.7 |
| GAUAGGACAGAGAAGGACAUAGCUAGAGAUACUAGCAUAUGAACCUUCACAUGAGGAUCACCCAUGUAGGAUAUCUGUCCUAUC | – | – | 3.51 | 3.96 |
| CCGAAUGUCACAGGAUAUGGUCCGGGCUCACGACCAGAAGGGUGAUCUCACAUGAGGAUCACCCAUGUGUAGGCGUUAGGCUAC | 35.3 | 114 | – | – |
| CCUCGACAUGAGGAUCACCCAUGUCAGGAUAUUGUGUAUCGGGUUUUUUACCGAAAGGCGAGAAGGGAUGUGUG | – | – | 16.9 | 23.1 |
| UAAGCGUAUGUUAGGAUAUGCUGGUCCUUGGAUCAGCAGAAGGAACAUGAGGAUCACCCAUGUAGAAUCGUUUA | – | – | 18.3 | 40.2 |
| CAGUUCUGAGGAUAUCCACCCUCCUACAUGAGGAUCACCCAUGUUUCCCUCUGGGCUUUCGGAGAAGGCAGUUAUC | – | – | 52.5 | 43.6 |
| GGAGCUCACAUGAACAUGAGGAUCACCCAUGUAAAUUCUCAUGAGGAUAUGGAUCCUAAUUGGAUCCAGAAGGCAUGGAGCUCC | 1350 | 316 | – | – |
| AGGGUAUGAACAUGAGGAUCACCCAUGUACUAGGAAACGAAUGAGGAUAUCGAUAGCAAAGCUAUCGAGAAGGCAUGGGACCCU | 322 | 59.2 | – | – |
| AGUCAUACAGGAUAUACAUGAGGAUCACCCAUGUAUAUCCUACAUGGGUGAUCCUCAUGUAGAAGGGUAUGACA | – | – | 13.5 | 11.6 |

| Sequence | apparent Kd [1] [nM] | apparent Kd [2] [nM] | apparent Kd [3] [nM] | apparent Kd [4] [nM] |
| --- | --- | --- | --- | --- |
| ACAUGCAUUCGAGGAUAUCGGUGAUUAAUUCUACGAGAAGGCGAUUUAAGAUAUAUUGUUUUAGACAUGAGGAUCACCCAUGUA | 29 | 23.2 | – | – |
| ACAUGAGGAUCACCCAUGUUCACAUAGGAUAUUGAUUUUAUUGGUUUUAGAAUAGUUAUUAAGCUCAAGAAGGAUGCCAGUUGU | 12.4 | 9.97 | – | – |
| UGUUGAUAGCAGAAGGACAUGAGGAUCACCCAUGUAAGGUUACAAAUAUAUGUAGGAUAUGCUAUUGACUAAGAGUGAGCGUUC | – | – | 8.88 | 39.5 |
| CGCUAGUCAGGAUAUACGCACAUGUCACCAGACGUGAAGGGACAUGAGGAUCACCCAUGUAGAAGGGACUAGCC | – | – | 98.5 | 246 |
| AGUUAAUGCACAUGAGGAUCACCCAUGUCACUUUAUAGAAGACAGGAUAUGCAUGCCAUCAAUGUGCAGAAGGGUCAUCACCGA | 81 | 195 | – | – |
| UAUAUGUCAGGAUAUUAGUUGAGGUGGAAUUUAGCCUCUGCUGAGAAGGGACAUGAGGAUCACCCAUGUUCCUC | – | – | 21.9 | 200 |
| AUCAGCUCGUCAGGAUAUACGUCACUGCUUCGGCAGUGUGGUAAGGUCACAUGAGGAUCACCCAUGUAGAAGGGACGAGCUGAU | – | – | 8.32 | 120 |
| UGGGUCACAGGAUAUACAUGAGGAUCACCCAUGUCGUAUUUCGUGGCGGAGAGCUCGAGUAGAAGGGUGCAUCC | – | – | 119 | 87.4 |
| AUUUAUGUUGAGGAUAUGCUAAAAUGUAUAGUUGCAGAAGGCGACACAUGAGGAUCACCCAUGUUCAUGGAAUU | – | – | 37 | 43.7 |
| AUUAUUAUAAAUUUGGCAAGUAUCAGAAGGCGUUACAUGAGGAUCACCCAUGUUUUGUAUAGUAACGAGGAUAUGAUAUGGAAA | – | – | 15.2 | 13.5 |
| CUUUUGUGAGGAUAUCAGUAGUAAAUAAAUAAAAUUAUUACUGAGAAGGCACAUGAGGAUCACCCAUGUUCCUC | – | – | 40.1 | 192 |
| GAAUAAUUGAUCCAAUAUAACAACAUGAGGAUCACCCAUGUGCAGGAUAUCGUAUUUAUUAUAUACGAGAAGGGCAAGAACUGU | – | – | 343 | 475 |
| AAAACCUCAUGAGGAUAUCCAACAUGAGGAUCACCCAUGUUAGUCUCAGUACUAGAUACUUGAGAGGAGAAGGCAUGCCAGGGC | 97 | 31.6 | – | – |
| AUACCACGAGGAUAUCGUCUAUAAUACAUGAGGAUCACCCAUGUUAUAUAUGUAAUGUUUCGAGAAGGCGUGUUUU | – | – | 16.6 | 12.9 |
| AAACUGUGAGGAUAUGGUGAGUAGUGCCUGAGCGCUGCUCACCAGAAGGCACAUGAGGAUCACCCAUGUAUAAC | – | – | 24.8 | 62.1 |
| ACAUGAGGAUCACCCAUGUUGAAUUAGGAUAUUUGACUGCACAUGAGGUUCUCCCAUGUUCAACCGGAGAAGGGAUUAAUAAUU | 318 | 132 | – | – |
| GCAUGACAAAGUCAUGCAUUACGAACAUGAGGAUCACCCAUGUAGGAUAUGCUACUCAAAGAGUAGCAGAAGGACAUGUGUCUU | – | – | 32.7 | 158 |
| GGAUGAUAAAUAGGAUAUUAAUUGUAAUUAGGUUAAGAAGGAUUAAUGAUUUAAACGACCAGUUACAUGAGGAUCACCCAUGUU | 177 | 161 | – | – |
| GGACGACUCAUUAACAUGAGGAUCACCCAUGUCAAAAGACAUGAGGAUAUGGAUCCUAAUUGGAUCCAGAAGGCAUGGUCGUCC | 944 | 51.8 | – | – |
| UAAAUGUGAGGAUAUCAGGUGUGCUAGAGAACUGGUACAUCUGAGAAGGCACAUGAGGAUCACCCAUGUUCUUC | – | – | 39 | 207 |
| AGACUGAAGCAAGGAUAUUGUAAAGUUAUCGUACAAGAAGGUGCUGUUUAUGUCUCUUUACAUGAGGAUCACCCAUGUUUUUAA | 22.6 | 24.2 | – | – |
| UAAUGACCUGUACCUAGUUGGUGACAUGAGGAUCACCCAUGUCAGGAUAUCGGGUUUGAAAACAACGAGAAGGGACAACGGGUG | – | – | 20.9 | 42.1 |
| GGAUCCAACACAGGAUAUGCUGGACUUUGUCCAGCAGAAGGGUGAAGGACAUGAGGAUCACCCAUGUGGAUCCAUAUAUUUAAU | 324 | 27.8 | – | – |
| UAUAUAUAGUAAGGAUAUGUAGUUAUUUUAUAAACAGAAGGUACUGACAUGAGGAUCACCCAUGUUUUAGUGUGGGCAUGUAGA | – | – | 87.7 | 128 |
